Source: ChEMBL document CHEMBL1143519, “2-Piperazinecarboxamides as potent and selective melanocortin subtype-4 receptor agonists” (Bioorg Med Chem Lett, 2005)

Tests used:
[1] = target: T1, Melanocortin receptor 3 (Homo sapiens, UniProt P41968); details: at 10 µM
[2] = target: T2, Melanocortin receptor 4 (Homo sapiens, UniProt P32245); experiment: Inhibitory concentration to displace [125I]NDP-alpha-MSH from human melanocortin 4 receptor expressed in CHO cells; Control 19 nM; assay type: cell-based
[3] = target: Melanocortin receptor (M3 and M4) (Homo sapiens) (UniProt P32245+P41968); experiment: Selectivity for human melanocortin 3 receptor over melanocortin 4 receptor expressed in CHO cells; control 1 nM; assay type: cell-based
[4] = target: T2, Melanocortin receptor 4; details: at 10 µM
[5] = target: T2, Melanocortin receptor 4; experiment: Concentration of compound at 50% maximum cAMP accumulation mediated by human melanocortin 4 receptor; assay type: functional
[6] = Selectivity for human melanocortin 3 receptor over melanocortin 5 receptor expressed in CHO cells; control 6 nM; assay type: cell-based
[7] = target: T3, Melanocortin receptor 5 (Homo sapiens, UniProt P33032); experiment: Concentration of compound at 50% maximum cAMP accumulation mediated by human melanocortin 5 receptor; assay type: functional
[8] = target: T3, Melanocortin receptor 5; details: at 10 µM
[9] = species on record: Rattus norvegicus; experiment: Covalent binding to rat microsomal proteins after 30 min of incubation with [3H]-compound in the presence of NADPH (n=3); assay type: functional
Method in brief: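 Tritium-labelled compound was incubated for 30 min with rat liver microsomes plus NADPH. Radioactivity bound covalently to microsomal protein was expressed as pmol equivalents per mg protein. Values are mean ± standard deviation of n = 3.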

[10] = target: T1, Melanocortin receptor 3; experiment: Concentration of compound at 50% maximum cAMP accumulation mediated by human melanocortin 3 receptor; assay type: functional

T2 sequence (P32245 whole entry): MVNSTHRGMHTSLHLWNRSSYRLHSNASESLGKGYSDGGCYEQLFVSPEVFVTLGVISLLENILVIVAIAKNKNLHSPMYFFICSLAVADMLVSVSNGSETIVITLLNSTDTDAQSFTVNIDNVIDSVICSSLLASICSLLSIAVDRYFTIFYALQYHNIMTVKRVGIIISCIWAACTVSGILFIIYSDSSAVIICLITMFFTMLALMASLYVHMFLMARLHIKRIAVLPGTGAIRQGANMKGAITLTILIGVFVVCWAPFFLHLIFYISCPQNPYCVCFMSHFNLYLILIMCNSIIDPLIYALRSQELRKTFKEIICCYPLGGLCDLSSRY
T1 sequence (P41968 whole entry): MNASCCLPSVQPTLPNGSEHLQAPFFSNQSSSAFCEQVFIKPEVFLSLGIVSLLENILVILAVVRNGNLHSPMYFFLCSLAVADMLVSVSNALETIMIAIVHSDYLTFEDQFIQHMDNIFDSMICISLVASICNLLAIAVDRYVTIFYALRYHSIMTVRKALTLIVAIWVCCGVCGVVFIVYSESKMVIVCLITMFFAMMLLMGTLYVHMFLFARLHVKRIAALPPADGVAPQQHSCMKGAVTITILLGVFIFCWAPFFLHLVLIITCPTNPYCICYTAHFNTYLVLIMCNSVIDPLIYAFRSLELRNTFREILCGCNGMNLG
T3 sequence (P33032 whole entry): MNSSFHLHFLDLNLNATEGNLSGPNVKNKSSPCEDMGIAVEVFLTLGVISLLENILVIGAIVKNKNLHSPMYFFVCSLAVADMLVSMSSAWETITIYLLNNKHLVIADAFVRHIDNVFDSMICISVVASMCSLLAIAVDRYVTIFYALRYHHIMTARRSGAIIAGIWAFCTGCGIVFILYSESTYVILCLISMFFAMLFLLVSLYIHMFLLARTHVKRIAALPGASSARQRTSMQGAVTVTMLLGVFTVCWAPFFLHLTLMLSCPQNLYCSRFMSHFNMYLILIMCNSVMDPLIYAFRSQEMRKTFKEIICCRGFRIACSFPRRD

Compound | Accumulation [1] | IC50 [2] | Selectivity [3] | Accumulation [4] | EC50 [5] | EC50 [7] | Accumulation [8] | Activity [9] | EC50 [10] | Selectivity [6]
CC(C)(C)NC(=O)C1(C2CCCCC2)CCN(C(=O)[C@@H](Cc2ccc(F)cc2)NC(=O)[C@@H]2CN[C@@H](C3(C)CC3)CN2)CC1 | 10% | 5 nM | 99 | 95% | 7 nM | 300 nM | 62% |  |  | 40
CC(C)C1CNC[C@@H](C(=O)N[C@H](Cc2ccc(F)cc2)C(=O)N2CCC(C(=O)NC(C)(C)C)(C3CCCCC3)CC2)N1 (some centres undefined) | 4% | 11 nM | 81 | 92% | 18 nM |  | 10% | 216 |  | 105
CC(C)N(C(=O)C1(C2CCCCC2)CCN(C(=O)[C@@H](Cc2ccc(F)cc2)NC(=O)[C@@H]2CN(C)CCN2)CC1)C(C)C |  |  |  |  |  |  |  | 2150 |  | 
CC(C)[C@H]1CN[C@H](C(=O)N[C@H](Cc2ccc(F)cc2)C(=O)N2CCC(C(=O)NC(C)(C)C)(C3CCCCC3)CC2)CN1 | 8% | 4 nM | 140 | 82% | 3 nM | 340 nM | 49% | 107 |  | 116
CC(C)[C@@H]1CN[C@H](C(=O)N[C@H](Cc2ccc(F)cc2)C(=O)N2CCC(C(=O)NC(C)(C)C)(C3CCCCC3)CC2)CN1 | 6% | 20 nM | 61 | 77% | 42 nM | 1400 nM | 41% |  |  | 49
CC(C)(C)NC(=O)C1(C2CCCCC2)CCN(C(=O)[C@@H](Cc2ccc(F)cc2)NC(=O)[C@@H]2CN[C@@H](C(C)(C)C)CN2)CC1 | 11% | 5 nM | 116 | 99% | 7 nM | 360 nM | 46% |  |  | 39
CC[C@@H]1CN[C@H](C(=O)N[C@H](Cc2ccc(F)cc2)C(=O)N2CCC(C(=O)NC(C)(C)C)(C3CCCCC3)CC2)CN1C | 8% | 46 nM | 36 | 58% | 330 nM | 2400 nM | 36% |  |  | 49
CC(C)(C)NC(=O)C1(C2CCCCC2)CCN(C(=O)[C@@H](Cc2ccc(F)cc2)NC(=O)[C@@H]2CNC3(CC3)CN2)CC1 | 6% | 17 nM | 42 | 53% | 41 nM | 1900 nM | 36% |  |  | 61
CC(C)(C)NC(=O)C1(C2CCCCC2)CCN(C(=O)[C@@H](Cc2ccc(F)cc2)NC(=O)[C@@H]2CN[C@H](C(C)(C)C)CN2)CC1 | 5% | 29 nM | 48 | 77% | 91 nM | 1000 nM | 54% |  |  | 26
CC[C@H]1CN[C@H](C(=O)N[C@H](Cc2ccc(F)cc2)C(=O)N2CCC(C(=O)NC(C)(C)C)(C3CCCCC3)CC2)CN1C | 29% | 3 nM | 116 | 85% | 2 nM | 450 nM | 56% |  | 150 nM | 192

Now from value to molecule, other results behind:

Accumulation [1] | IC50 [2] | Selectivity [3] | Accumulation [4] | EC50 [5] | EC50 [7] | Accumulation [8] | Activity [9] | EC50 [10] | Compound | Selectivity [6]
6% | 6 nM | 86 | 79% | 8 nM | 880 nM | 42% | 50 |  | C[C@H]1CN[C@H](C(=O)N[C@H](Cc2ccc(F)cc2)C(=O)N2CCC(C(=O)NC(C)(C)C)(C3CCCCC3)CC2)CN1 | 87
9% | 3 nM | 152 | 89% | 5 nM | 710 nM | 43% |  |  | CC[C@H]1CN[C@H](C(=O)N[C@H](Cc2ccc(F)cc2)C(=O)N2CCC(C(=O)NC(C)(C)C)(C3CCCCC3)CC2)CN1 | 126
4% | 25 nM | 42 | 67% | 36 nM | 1400 nM | 33% |  |  | CC(C)(C)NC(=O)C1(C2CCCCC2)CCN(C(=O)[C@@H](Cc2ccc(F)cc2)NC(=O)[C@@H]2CN[C@H](C3CC3)CN2)CC1.CC(F)(F)C(=O)O | 65
5% | 24 nM | 49 | 69% | 93 nM | 920 nM | 56% |  |  | CC(C)(C)NC(=O)C1(C2CCCCC2)CCN(C(=O)[C@@H](Cc2ccc(F)cc2)NC(=O)[C@@H]2CN[C@H](C3(C)CC3)CN2)CC1 | 23
9% | 8 nM | 119 | 102% | 5 nM | 760 nM | 44% | 103 |  | CC(C)(C)NC(=O)C1(C2CCCCC2)CCN(C(=O)[C@@H](Cc2ccc(F)cc2)NC(=O)[C@@H]2CN[C@@H](C3CC3)CN2)CC1 | 59
6% | 40 nM | 59 | 69% | 150 nM |  | 45% |  |  | CC[C@@H]1CN[C@H](C(=O)N[C@H](Cc2ccc(F)cc2)C(=O)N2CCC(C(=O)NC(C)(C)C)(C3CCCCC3)CC2)CN1 | 75
